Results on nine compounds are retold here after ChEMBL document CHEMBL4190195, “Bioactive Glycosides from the Twigs of Litsea cubeba” (J Nat Prod, 2017).

The structures appear in SMILES notation. Active and inactive are the calls of the source. The rule behind the calls is not given here.

One experiment deals with HepG2. As to the kind of experiment: Cytoprotection against 8 mM acetaminophen-induced human HepG2 cells assessed as cell viability at 10 uM after 24 hrs by MTT assay (reference value: 0 +/- 2%). The conditions noted are these: in the assay text read “after 48 hrs” for “after 24 hrs”. The format is functional. In outline:
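HepG2 cells seeded at 1.5 × 10^4 cells/well in DMEM and grown 24 h at 37 °C, 5% CO2. Compound (10 μM) then added together with 8 mM acetaminophen; bicyclol 10 μM plus 8 mM acetaminophen served as reference. Cultured 48 h, then 0.5 mg/mL MTT for 4 h, formazan OD read at 570 nm. Mean ± SD of four independent experiments; Student's t-test.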
Background: Formazan colour is commonly taken as a measure of viable cells.

The next experiment concerns A2780. The experiment can be described thus: Cytotoxicity against human A2780 cells assessed as growth inhibition at 10 uM after 72 hrs by coulter counting method. The format is functional, cell-based.
The next experiment deals with Peritoneal macrophage. As to the kind of experiment: Inhibition of LPS-induced TNFalpha secretion in C57BL6J mouse peritoneal macrophages at 10 uM after 24 hrs. The format is functional, cell-based.
The subject of a further experiment is HCT-8. The experiment can be described thus: Cytotoxicity against human HCT8 cells assessed as growth inhibition at 10 uM after 72 hrs by coulter counting method. The class given is functional, cell-based.
A further experiment deals with Bel-7402. The experiment can be described thus: Cytotoxicity against human Bel7402 cells assessed as growth inhibition at 10 uM after 72 hrs by coulter counting method. The format is functional, cell-based.
A further experiment relates to A549. As to the kind of experiment: Cytotoxicity against human A549 cells assessed as growth inhibition at 10 uM after 72 hrs by coulter counting method. The format is functional, cell-based.
A further experiment deals with BGC-823. As to the kind of experiment: Cytotoxicity against human BGC823 cells assessed as growth inhibition at 10 uM after 72 hrs by coulter counting method. The class given is functional, cell-based.
A further experiment concerns the target Histone deacetylase 1 (Homo sapiens, UniProt Q13547). The experiment can be described thus: Inhibition of HDAC1 (unknown origin) using H3(1 to 21)K9 after 60 mins by fluorescence assay.

Histone deacetylase 1, sequence (Q13547 whole entry): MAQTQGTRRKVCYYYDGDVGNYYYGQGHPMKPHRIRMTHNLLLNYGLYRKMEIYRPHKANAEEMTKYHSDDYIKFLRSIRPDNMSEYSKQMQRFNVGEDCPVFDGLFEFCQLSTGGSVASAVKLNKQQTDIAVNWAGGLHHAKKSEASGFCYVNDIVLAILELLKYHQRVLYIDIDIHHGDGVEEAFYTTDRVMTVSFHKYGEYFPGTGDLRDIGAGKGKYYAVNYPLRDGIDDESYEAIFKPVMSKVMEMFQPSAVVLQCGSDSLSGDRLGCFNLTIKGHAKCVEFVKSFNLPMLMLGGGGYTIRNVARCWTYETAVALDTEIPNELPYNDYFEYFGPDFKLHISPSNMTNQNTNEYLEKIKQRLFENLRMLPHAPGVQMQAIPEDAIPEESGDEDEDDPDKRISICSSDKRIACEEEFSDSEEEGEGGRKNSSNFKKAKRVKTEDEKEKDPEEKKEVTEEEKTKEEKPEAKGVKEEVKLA

For the compound `COc1cc([C@H]2Oc3c(OC)cc(/C=C/CO[C@@H]4O[C@H](CO)[C@@H](O)[C@H](O)[C@H]4O)cc3[C@@H]2CO)cc(OC)c1O[C@@H]1O[C@H](CO)[C@@H](O)[C@H](O)[C@H]1O`, the Activity with HepG2 came out at 30.5%.
What is called IC50 is the concentration at which inhibition is half-maximal. Read a high IC50 as weaker potency in that assay. For `COc1cc([C@H]2Oc3c(OC)cc(CCCO)cc3[C@@H]2CO)ccc1O[C@@H]1O[C@H](CO)[C@@H](O)[C@H](O)[C@H]1O`, the “growth inhibition (GI)” value in the experiment on A2780, with HCT-8, with Bel-7402, with A549 and in the experiment on BGC-823 was “inactive” in each case. Also, in the experiment with Peritoneal macrophage, the inhibition result is “inactive”. Besides, the Activity with HepG2 is listed as 38.4%. The same compound had an IC50 on Histone deacetylase 1 of 3.6 µM.
For the compound `COc1cc([C@@H](O)[C@H](CO)Oc2c(OC)cc(CCC(C)O)cc2OC)cc(OC)c1O[C@@H]1O[C@H](CO)[C@@H](O)[C@H](O)[C@H]1O` (some centres not stated), in the experiment on HepG2, the Activity is 38.9%.
Take `COC(=O)c1cc(OC)c2c(c1-c1c(CO)cc(OC)c3c1OCO3)OCO2` [BICYCLOL]: the Activity in the experiment with HepG2 was determined as 34.8%.
On the same count and under the same terms, the figure for `COc1cc([C@H]2Oc3c(OC)cc(/C=C/CO[C@@H]4O[C@H](CO)[C@@H](O)[C@H](O)[C@H]4O)cc3[C@@H]2CO)ccc1O[C@@H]1O[C@H](CO)[C@@H](O)[C@H](O)[C@H]1O` is 46%; for `COc1cc([C@H]2Oc3c(OC)cc(CCCO)cc3[C@@H]2CO)cc(OC)c1O[C@@H]1O[C@H](CO)[C@@H](O)[C@H](O)[C@H]1O` it is 31.2%; for `CCC(=O)c1cc(OC)c(O[C@@H]2O[C@H](CO[C@@H]3O[C@@H](C)[C@H](O)[C@@H](O)[C@H]3O)[C@@H](O)[C@H](O)[C@H]2O)c(OC)c1` it is 37.6%.
Same read-out and setting: the figure for `COc1cc([C@H]2Oc3c(OC)cc(CCCO)cc3[C@@H]2CO[C@@H]2O[C@H](CO[C@@H]3O[C@@H](C)[C@H](O)[C@@H](O)[C@H]3O)[C@@H](O)[C@H](O)[C@H]2O)ccc1O` is 37.4%.
As for `O=C(O)/C=C\c1cc2ccoc2cc1O[C@@H]1O[C@H](CO)[C@@H](O)[C@H](O)[C@H]1O`, the “growth inhibition (GI)” value with A2780, with HCT-8, in the experiment with Bel-7402, with A549 and in the experiment with BGC-823 was “inactive” in each case. The inhibition result with Peritoneal macrophage was “inactive”. The IC50 against Histone deacetylase 1 was determined as 4.6 µM.
